Compounds with a hit are over-represented: about 4.1% of the library has one in this group of screens.
AHR activator: AHR activators, primary screen, cell-based, luminescence, luciferase reporter, human. Aryl hydrocarbon receptor (Homo sapiens), P35869. AHR-responsive luciferase reporter cells. activation, % at 5 µM. 320,000 compounds, 2.5% hits. AID 2796, 2010; in the data active = activation above about 47%;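 note: 0% = vehicle wells and 100% = reference agonist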
Target sequence (P35869 whole entry, looked up): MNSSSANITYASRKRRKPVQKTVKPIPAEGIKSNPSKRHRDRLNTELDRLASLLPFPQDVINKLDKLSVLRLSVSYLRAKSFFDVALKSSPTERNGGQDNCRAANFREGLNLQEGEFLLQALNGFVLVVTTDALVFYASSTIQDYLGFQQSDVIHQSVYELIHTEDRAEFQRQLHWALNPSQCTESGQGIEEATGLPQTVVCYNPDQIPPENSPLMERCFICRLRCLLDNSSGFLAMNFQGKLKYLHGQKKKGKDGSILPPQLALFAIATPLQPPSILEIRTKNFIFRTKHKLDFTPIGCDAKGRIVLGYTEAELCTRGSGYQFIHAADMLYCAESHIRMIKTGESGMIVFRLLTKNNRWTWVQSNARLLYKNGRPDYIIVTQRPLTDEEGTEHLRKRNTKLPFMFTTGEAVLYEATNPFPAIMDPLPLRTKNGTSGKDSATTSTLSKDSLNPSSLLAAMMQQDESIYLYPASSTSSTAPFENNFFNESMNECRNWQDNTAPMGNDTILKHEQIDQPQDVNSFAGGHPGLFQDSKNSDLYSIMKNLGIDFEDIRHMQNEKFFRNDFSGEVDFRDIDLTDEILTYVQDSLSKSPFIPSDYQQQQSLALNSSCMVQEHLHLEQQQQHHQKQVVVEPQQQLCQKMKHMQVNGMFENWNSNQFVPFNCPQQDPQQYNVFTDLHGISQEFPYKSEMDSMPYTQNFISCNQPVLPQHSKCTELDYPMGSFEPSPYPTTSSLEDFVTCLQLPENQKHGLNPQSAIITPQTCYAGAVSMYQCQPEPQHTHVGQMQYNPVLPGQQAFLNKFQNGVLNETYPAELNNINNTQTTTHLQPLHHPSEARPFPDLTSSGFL
H9c2 TAG inh: inhibitors of triacylglycerol accumulation, primary screen, cell-based, uHTS, fluorescence, H9c2. H9c2 cells, Nile Red lipid (TAG) fluorescence; cells loaded with 200 µM oleic acid. inhibition, % at 12.5 µM. 230,000 compounds, 0.66% hits. AID 651582, 2012;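 active = pattern-corrected inhibition of lipid staining of at least 50% with the nuclear-stain viability signal not falling by more than 50%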;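 note: 0% = DMSO wells and 100% = triacsin C control wells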
Tb MetRS inh: T. brucei MetRS inhibitors, primary screen, biochemical, luminescence | purified T. brucei MetRS, ATP depletion, Kinase-Glo luminescence | inhibition, % at 11.9 µM | 360,000 compounds, 0.4% hits;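 active = inhibition above a per-plate cutoff of the control wells' mean inhibition plus 3 SD, cut at about 5.5% in these data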;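 note: 0% = DMSO wells median and 100% = median of wells with control inhibitor compound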
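Assay system: T. brucei methionyl-tRNA synthetase, purified | Medium: HEPES buffer with MgCl2, KCl, DTT, spermine, BSA, pyrophosphatase | Compound: 11.9 µM single point | Incubation: 15 min enzyme-compound preincubation, 2 h reaction, 10 min detection, 25 °C | Measured by: Kinase-Glo luciferase luminescence reporting remaining unconsumed ATP | Measure: % inhibition normalized to control-well medians | Replication: Singlicate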
Efflux pump inh: inhibitors of Candida efflux pumps in yeast, primary screen, S. cerevisiae, Nile Red, multiplex; S. cerevisiae Candida pump triplex; inhibition, % at 10 µM; 330,000 compounds, 0.44% hits; AID 485275, 2010;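 active = plate passing quality check with inhibition over a set limit, or well fluorescence over plate mean plus 4 SD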;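 note: Nile Red retained in pooled yeast measured as flow cytometry median fluorescence; 0% = buffer negative control and 100% = Enniatin B positive control; higher means more Nile Red kept so more efflux inhibition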
SMARCA2 act: SMARCA2 (BRM) function activators, primary screen, cell-based, luminescence, high throughput | activation, % at 9.1 µM | MG213 cells, MMTV-luciferase reporter, dexamethasone, overnight | 370,000 compounds, 1% hits; in the data active = activation above about 7.8%;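 note: 0% = vehicle wells and 100% = reference activator wells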
Tb MetRS conf: T. brucei MetRS inhibitors, confirmation, biochemical, luminescence. 1,400 compounds, 93% hits. inhibition, % at 11.9 µM. T. brucei MetRS enzyme, luminescence (ATP depletion). AID 624412, 2012. shares compounds with Tb MetRS inh; in the data active = inhibition above about 7%
Jurkat cytotox: Jurkat T cell cytotoxicity, cytotoxicity control for T. brucei MetRS inhibitor project, luminescence, high throughput; shares compounds with Tb MetRS inh; Jurkat cells viability, ATP luminescence; inhibition, % at 8.3 µM; 1,400 compounds, 12% hits; AID 624413, 2012; in the data active = inhibition above about 15%;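 note: 0% = vehicle and 100% = reference inhibitor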
Tb MetRS inh FP: T. brucei MetRS inhibitors, orthogonal assay for T. brucei MetRS inhibitor project, biochemical, fluorescence polarization. shares compounds with Tb MetRS inh. AID 651607, 2012. inhibition, % at 11.9 µM. purified T. brucei MetRS. 1,400 compounds, 44% hits; in the data active = inhibition above about 17%;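 note: 0% = vehicle wells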
* marks the source's active call; other numbers are inactive results; x = no result shown.

SMILES | AHR activator | H9c2 TAG inh | Tb MetRS inh | Efflux pump inh | SMARCA2 act | Tb MetRS conf | Jurkat cytotox | Tb MetRS inh FP
CCCCCc1ccc(NC(=O)OCCN2C(=O)CCC23CCC(c2ccccc2)CC3)cc1 (stereo not drawn) | x | x | x | x | 2.8 | x | x | x
COc1ccc(NC(=O)CC2C(=O)N(c3ccccc3)C(=O)N2CCc2cccs2)cc1 (stereo not drawn) | 0.1 | x | 32.3* | 0.2 | -3.6 | 46.0* | -1.5 | 23.7*
COC(=O)[C@]1(Cc2ccccc2)N[C@H](c2ccc(-c3ccc(OC)cc3)cc2)[C@@H]2C(=O)N(C)C(=O)[C@@H]21 | -5.6 | 10.3 | -0.2 | 0.0 | 2.0 | x | x | x
CCCCN(CC)CCNC(=O)c1cc2c(-c3ccc(Cl)cc3)nn(C)c2s1 | 43.0 | x | 1.2 | 0.2 | 3.5 | x | x | x
FC(F)Oc1ccc(NC(=S)NCc2nc3ccccc3[nH]2)cc1 | 8.1 | -4.9 | 55.4* | -0.3 | -2.1 | 64.6* | 9.0 | 39.6*
CN(CCO)c1ccc2c(c1)Oc1ccccc1CN(Cc1cn(Cc3ccccc3C(F)(F)F)nn1)S2(=O)=O | x | x | x | x | -4.7 | x | x | x
COC(=O)[C@]12C[C@H](CC(=O)NCCCCc3ccccc3)C(=O)N(Cc3ccco3)C1=C[C@H](COCc1ccccc1)O[C@@H]2C | x | x | x | x | 1.0 | x | x | x
O=C(C/C=N\OCc1ccc([N+](=O)[O-])cc1)Nc1ccc(Br)cc1 | -0.6 | -35.8 | 83.2* | -0.4 | -0.9 | 101.4* | -1.0 | 90.8*
CC(C)CNS(=O)(=O)/C=C/c1ccccc1CNC(=O)OC(C)(C)C | x | x | x | x | -0.6 | x | x | x
Cn1c(COc2ccc(Cl)cc2Cl)nnc1SCC(=O)NCC1CCCO1 (stereo not drawn) | -0.1 | x | 6.0* | 0.4 | -2.0 | 16.6* | -3.2 | 3.6
Clc1ccc2nc(SCc3nnc(-c4ccccc4)o3)[nH]c2c1 | 6.1 | x | 7.5* | 0.2 | -1.9 | 17.1* | 6.4 | 7.1
COc1ccccc1N1CCN(C(=O)C(=O)c2c[nH]c3ccccc23)CC1 | 11.0 | x | 9.3* | 0.2 | -3.7 | 26.9* | -2.5 | 4.1
COc1cc(NC(=O)CCN2CC(C)OC(C)C2)cc(OC)c1 (stereo not drawn) | 3.6 | x | 5.8* | -0.1 | -0.5 | 0.4 | 1.9 | 2.8
COc1ccc2[nH]c3nc(SCC(=O)Nc4ccc5c(c4)OCO5)nnc3c2c1 | 1.4 | -6.6 | 56.5* | 0.0 | 0.0 | 87.6* | 9.9 | 73.3*
COCCCNC(=O)C[C@H]1C[C@@]2(C(=O)OC)C(=C[C@H](COCc3ccccc3)O[C@@H]2C)N(Cc2cccc3ccccc23)C1=O | x | x | x | x | -3.7 | x | x | x
NC(=O)c1cccc(-c2ccnc3c2CC(C(=O)Nc2ccc(Cl)cc2)O3)c1 (stereo not drawn) | x | -8.5 | 51.5* | x | -4.8 | 70.0* | 4.5 | 47.1*
c1ccc(Nc2ccc3c4c(cccc24)CC3)cc1 | 5.6 | -61.3 | -0.2 | 0.3 | -0.9 | x | x | x
O=C(C(=O)N1CCN(c2ccccc2)CC1)c1c[nH]c2ccccc12 | 0.3 | -11.0 | 6.7* | 0.3 | -3.4 | 13.0* | 4.3 | 3.0
CC(=O)Nc1ccc(NC(=O)c2ccco2)cc1 | 1.8 | x | -0.6 | -0.1 | 5.9 | x | x | x
COc1ccccc1/C=c1\sc2nc(-c3ccco3)nn2c1=O | 11.2 | 0.0 | -1.7 | 0.3 | x | x | x | x
O=C(c1c[nH]c2ccccc12)C(Cl)c1ccccc1 (stereo not drawn) | 13.5 | x | 24.7* | 0.0 | -2.6 | 45.4* | 45.4* | 23.5*
Brc1ccc(-n2c(SCc3nc4ccccc4[nH]3)nnc2-c2ccncc2)cc1 | 11.2 | x | 27.2* | 0.5 | 2.2 | 41.9* | 1.0 | 16.1
Cc1ccc(C)c(NC(=O)CNS(=O)(=O)c2ccc3[nH]c(=O)oc3c2)c1 | x | x | x | x | 0.2 | x | x | x
